Screens: PubChem, several laboratories
MPTP block: permeability transition pore inhibition; isolated mouse mitochondria, Ca2+ swelling absorbance, 30 min; inhibition, % at 10 µM; 1.4% of 360,000 active;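 active = inhibition of 50% or more, scaled per plate between neutral and stimulator controls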;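 also: 0% = DMSO wells given calcium and 100% = 1 mM EGTA wells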
rCAG binder: binds r(CAG) RNA repeats; inhibition, % at 3 µM; 1.3% of 370,000 active; r(CAG) RNA repeat, TO-PRO-1 dye displacement fluorescence; AID 651821;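 active = inhibition above the plate cutoff, the mean of all test compounds on that plate plus 3 SD, cut at about 35% in these data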;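 also: 0% = DMSO alone and 100% = 100 µM mitoxantrone as full dye displacement; higher means more dye released from RNA so lower well fluorescence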
B2AR ag: human beta-2 adrenergic receptor agonism by FAP | 0.43% of 340,000 active | P07550 | response, % (concentration not given with the values) | Am2.2-beta2AR cells, FAP receptor internalization, flow cytometry | AID 504454;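 active = response above a set limit, near 3 SD of response in nonfluorescent compounds, cut at about 42% in these data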
Target sequence (P07550 whole entry, looked up): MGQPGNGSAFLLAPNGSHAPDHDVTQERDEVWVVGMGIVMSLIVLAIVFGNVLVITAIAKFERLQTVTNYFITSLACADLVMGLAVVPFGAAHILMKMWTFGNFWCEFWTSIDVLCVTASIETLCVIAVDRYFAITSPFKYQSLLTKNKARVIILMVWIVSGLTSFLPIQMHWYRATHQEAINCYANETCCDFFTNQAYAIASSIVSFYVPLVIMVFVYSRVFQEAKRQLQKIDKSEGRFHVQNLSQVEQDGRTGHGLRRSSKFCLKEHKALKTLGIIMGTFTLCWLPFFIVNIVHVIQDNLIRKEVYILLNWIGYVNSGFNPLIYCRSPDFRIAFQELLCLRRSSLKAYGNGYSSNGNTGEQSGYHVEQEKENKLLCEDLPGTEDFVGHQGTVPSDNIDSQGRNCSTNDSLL
Granule exo inh: blocks lytic granule exocytosis; AID 651702; TALL-104 LAMP-1 surface exposure, flow cytometry; cells stimulated with thapsigargin and PMA; inhibition, % at 10 µM; 0.66% of 360,000 active;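 active = inhibition above about 55%, limit read from the data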
T cell modulator: modulates CD8 T cell binding to vesicles. 2C CD8+ T cell-vesicle binding, flow cytometry; stronger effect = lower value. response (vesicle binding), % at 7 µM. 0.068% of 330,000 active. AID 2052;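 active = response, share of CD8 T cells binding vesicles, and their 90th percentile fluorescence all below set limits, cut at about 80% in these data, passing the limit was not always enough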;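 also: values below 100% mean blocked vesicle binding to the CD8+ T cells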
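Read-out – percent CD8+ FL2 mean versus row control · System – murine 2C transgenic CD8+ T lymphocytes · Times – 1.5 h cell–vesicle binding at 37 °C, then 20 min icy labelling · Control set – naked vesicles low, QL9 vesicles with vehicle high · Detection – cytometric PE anti-B7-1 and Alexa647 anti-CD8 signals after 1% paraformaldehyde fixation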
V-ATPase pH: yeast V-ATPase proton transport regulation by pHLuorin | response, % at 10 µM | 0.37% of 350,000 active | AID 504577 | S. cerevisiae, pHLuorin cytosolic pH fluorescence; in the data active = response mostly above about 7.3%, no sharp cut-off; inactive = mostly below about 5.4%; also: actives read high
Numbers without * were called inactive; i = inactive; . = not tested or not shown; + = active, no number. Shown are actives, neighbours in structure and some others; about 3.8% of the full set was active somewhere.

SMILES	MPTP block	rCAG binder	B2AR ag	Granule exo inh	T cell modulator	V-ATPase pH
O=C(Nc1cccc(C(F)(F)F)c1)c1cccnc1	-1	.	-2	-1	144	-1
COc1ccc(-c2cccc(NS(=O)(=O)c3cc([N+](=O)[O-])c(C)c([N+](=O)[O-])c3)c2)nn1	7	57*	0	1	222	-2
COC(=O)C1=C(C)N(Cc2ccco2)C(=O)/C1=C\c1ccc([N+](=O)[O-])cc1	0	13	19	92*	234	-2
O=C(Oc1ccc(-c2nnco2)cc1)N1CCCCC1	1	-3	-8	0	76*	6
COc1cc(N=Nc2ccc(Br)cc2)cc(C=O)c1O	5	6	.	105*	.	-2
O=C(c1ccc(-c2nnc(Nc3cccc(Cl)c3)c3ccccc23)cc1)N1C[C@H]2C[C@H](C1)c1cccc(=O)n1C2	1	5	74*	-2	211	0
CSC1=NC(C)(C)C=C(/C=C/c2ccc(Cl)cc2)N1	3	6	84*	23	601	-2
C=C(C)COc1ccc(-c2n[nH]c(C)c2Oc2ccccc2OC)c(O)c1	7	10	10	74*	379	-2
CC(C)(C)OC(=O)N1CCC2CCN(S(C)(=O)=O)CC21 (stereo not drawn)	.	0	.	.	.	.
CCC(C)NC(=O)CNc1nnnn1-c1ccccc1 (stereo not drawn)	.	2	.	.	.	.
CC(C)C[C@@H]1COc2cc(Br)ccc2S(=O)(=O)N1Cc1cn(Cc2ccc(Cl)cc2)nn1	.	0	.	.	.	.
CCOC(=O)C1CCN(C(=O)C(Cc2ccc3c(c2)OCO3)NC(C)=O)CC1 (stereo not drawn)	.	5	.	.	.	.
Cc1cc(N2CCNC[C@@H]2C)ccc1N1CCS(=O)(=O)CC1	.	2	.	.	.	.
CCN(CC)S(=O)(=O)c1ccc(NC(=O)COC(=O)c2ccc(Br)o2)cc1	-1	1	6	-2	242	2
C=CCN1C(=O)[C@]2(OCCC=C[C@H]2C)c2cc(OC)ccc21	.	-1	.	.	.	.
O=C(c1ccccc1)n1ccc2ccc(-c3ccc4ccn(Cc5ccccc5)c4c3)cc21	.	15	.	.	.	.
CC(=O)CCS(=O)(=O)c1ccc(NC(C)=O)cc1	0	1	5	-2	275	0
O=C(OCCN1CCN(C2CN(Cc3cn(Cc4ccc([N+](=O)[O-])cc4)nn3)S(=O)(=O)C2)CC1)c1cc2ccccc2o1 (stereo not drawn)	.	0	.	.	.	.
Cc1nn(-c2ccccc2)c(Cl)c1/C=N/NC(N)=O	1	2	5	-14	753	-2
CCOC(=O)c1c(SCCN2CCCCC2)n(-c2ccccc2)c(=S)n(-c2ccccc2)c1=O	0	2	30	69*	.	-3
CCn1c(=O)c([N+](=O)[O-])c(NCCc2ccccc2)c2ccccc21	0	.	8	5	226	8.5*
COc1ccccc1NC(=O)c1ccccc1S(=O)(=O)c1ccc([N+](=O)[O-])cc1	0	4	3	19	430	-1
Cc1ccc(C(=O)/C=C/c2ccccc2[N+](=O)[O-])cc1	-1	0	63*	4	529	2
COc1ccc(Cn2c(O)c(C=Nc3ccc(OC)cc3)c3ccccc3c2=O)cc1	3	2	-13	0	244	-1
O=C(CCc1ccccc1-c1ccccc1CCNC(=O)COCc1ccccc1)NCc1ccccc1	.	1	.	.	.	.
SMILES	MPTP block	rCAG binder	B2AR ag	Granule exo inh	T cell modulator	V-ATPase pH
CCN1CCc2c(OCC(=O)Nc3cccc(C)c3C)cccc2C1=O	.	-5	.	.	67*	.
CCN1/C(=C/C=C/c2oc3ccc(-c4ccccc4)cc3[n+]2CC)Oc2ccc(-c3ccccc3)cc21	37	i	.	29	i	+
CCCc1nnc(NC(=O)c2nc(S(=O)(=O)Cc3cccc(C)c3)ncc2Cl)s1	-1	35*	24	28	427	0
Cc1ccc2nc3cc([N+](=O)[O-])cc([N+](=O)[O-])c3cc2c1	2	2	59*	63*	.	9
Cc1cc(N2CCOCC2)nc(-c2ccccc2O)n1	-1	-5	6	3	386	60*
CCCCc1c(-c2ccccc2OC)ncn1C1CCCCC1	.	-1	.	.	.	.
CCOc1cc(CN2CCCC(N3CCN(c4ccc(F)cc4)CC3)C2)ccc1OC (stereo not drawn)	1	-10	7	46	104	-2
Cc1ccc(NC2=C/C(=N/S(=O)(=O)c3cccs3)c3ccccc3C2=O)cc1C	5	1	5	1	394	1
O=C(Nc1ccccc1)c1cccc(C(F)(F)F)c1	30	0	3	0	144	2
COc1ccc2c(c1)/C(=C\c1cccc(/C=C3/C(=O)Nc4ccc(OC)cc43)n1)C(=O)N2	-1	13	93*	16	.	6
COc1ccc(S(=O)(=O)N(C(=O)C(C)C)c2ccc3oc(=O)sc3c2)cc1	-2	29	8	-1	401	0
O=C(Nc1ccc(N2CCCC2)cc1)C(Cl)c1ccccc1 (stereo not drawn)	-5	.	76*	-2	180	-1
O=C(O)c1cc(NC(=O)c2ccc(Br)cc2)cc(NC(=O)c2ccc(Br)cc2)c1	0	80*	-12	-5	334	-2
C#CCNC(=O)C[C@H]1C[C@@]2(C(=O)OC)C(=C[C@H](C(C)(C)C)O[C@@H]2C)N(Cc2ccccc2)C1=O	.	0	.	.	.	.
CC(=O)Oc1ccc(/C=N/NC(=O)c2ccc(N(C)S(=O)(=O)c3ccccc3)cc2)cc1	2	3	17	94*	304	7
CC1CCN(C(=O)COC(=O)Cc2c[nH]c3ccccc23)CC1	2	-4	-4	1	i	13*
CCCCNC(=O)c1cc2c(=O)n3cccc(C)c3nc2n(Cc2ccccc2)c1=N	6	4	87*	5	165	-2
Cc1cc(C)c2nc(NCCCNC(=S)NCCCN(C)C)c(C#N)cc2c1	0	6	43*	52	i	-2
COc1ccc(NC(=O)/C(C#N)=C\c2ccc(-c3cc(C(=O)O)ccc3C)o2)cc1	0	59*	5	2	91	1
CC(C)(C)NC(=O)C(c1ccccc1)n1c(=O)c(-c2ccco2)nc2ccccc21 (stereo not drawn)	-2	36*	.	1	.	.
COc1ccc(CNC(=O)c2c(O)c3cccc4c3n(c2=O)CCC4)cc1OC	-8	2	1	-2	195	0
COC(=O)C1=C(C)N(C)C(=NCc2cc(OC)c(OC)c(OC)c2)NC1c1cccc(C(F)(F)F)c1 (stereo not drawn)	.	4	.	.	.	.
S=C1Cc2ccccc2N1	0	44*	40	94*	.	-2
